Data taken from ChEMBL document CHEMBL1154778, “Synthesis and biological evaluation of C-5 methyl substituted 4-arylthio and 4-aryloxy-3-Iodopyridin-2(1H)-one type anti-HIV agents” (J Med Chem, 2009).

Legend:
[1] = test system: Human immunodeficiency virus 1; assay: Antiviral activity against HIV1 HXB2 harboring 100I mutant reverse transcriptase infected in human MT4 cells after 5 days by MTT assay; type: functional, organism-based; details: Human immunodeficiency virus 1, HXB2, MT4, 120 h
Procedure, shortened: (§1)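 Mutant viruses were made by recombining the mutant PR-RT sequence into a PR-RT-deleted HIV-1 HXB2 proviral clone. MT4 cells were grown in RPMI 1640 with 10% FCS and antibiotics. Virus at 200 CCID50/well and 30000 cells/well were incubated with varied compound concentrations for 5 days at 37 °C, 5% CO2. MTT viability gave IC50, the concentration giving 50% infection versus the drug-free control.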

[2] = test system: Human immunodeficiency virus 1; assay: Antiviral activity against HIV1 HXB2 harboring 106A mutant reverse transcriptase infected in human MT4 cells after 5 days by MTT assay; type: functional, organism-based; details: Human immunodeficiency virus 1, HXB2, MT4, 120 h; procedure, shortened: as §1
[3] = test system: Human immunodeficiency virus 1; assay: Antiviral activity against HIV1 HXB2 harboring 179E mutant reverse transcriptase infected in human MT4 cells after 5 days by MTT assay; type: functional, organism-based; details: Human immunodeficiency virus 1, HXB2, MT4, 120 h; procedure, shortened: as §1
[4] = test system: Human immunodeficiency virus 1; assay: Antiviral activity against HIV1 HXB2 harboring 138K mutant reverse transcriptase infected in human MT4 cells after 5 days by MTT assay; type: functional, organism-based; details: Human immunodeficiency virus 1, HXB2, MT4, 120 h; procedure, shortened: as §1
[5] = test system: Human immunodeficiency virus 1; assay: Antiviral activity against HIV1 HXB2 harboring 227C mutant reverse transcriptase infected in human MT4 cells after 5 days by MTT assay; type: functional, organism-based; details: Human immunodeficiency virus 1, HXB2, MT4, 120 h; procedure, shortened: as §1
[6] = test system: Human immunodeficiency virus 1; assay: Antiviral activity against HIV1 HXB2 harboring 101E mutant reverse transcriptase infected in human MT4 cells after 5 days by MTT assay; type: functional, organism-based; details: Human immunodeficiency virus 1, HXB2, MT4, 120 h; procedure, shortened: as §1
[7] = test system: Human immunodeficiency virus 1; assay: Antiviral activity against HIV1 HXB2 harboring K103N and Y181C mutant reverse transcriptase infected in human MT4 cells after 5 days by MTT assay; type: functional, organism-based; details: Human immunodeficiency virus 1, HXB2, MT4, 120 h; procedure, shortened: as §1
[8] = test system: Human immunodeficiency virus 1; assay: Ratio of efavirenz IC50 to compound IC50 for HIV1 HXB2 harboring 100I and K103N mutant reverse transcriptase infected in human MT4 cells; type: functional
[9] = test system: Human immunodeficiency virus 1; assay: Antiviral activity against HIV1 HXB2 harboring 100I and K103N mutant reverse transcriptase infected in human MT4 cells after 5 days by MTT assay; type: functional, organism-based; details: Human immunodeficiency virus 1, HXB2, MT4, 120 h; procedure, shortened: as §1
[10] = test system: Human immunodeficiency virus 1; assay: Antiviral activity against HIV1 HXB2 harboring 190S mutant reverse transcriptase infected in human MT4 cells after 5 days by MTT assay; type: functional, organism-based; details: Human immunodeficiency virus 1, HXB2, MT4, 120 h; procedure, shortened: as §1
[11] = test system: Human immunodeficiency virus 1; assay: Antiviral activity against HIV1 HXB2 harboring Y188L mutant reverse transcriptase infected in human MT4 cells after 5 days by MTT assay; type: functional, organism-based; details: Human immunodeficiency virus 1, HXB2, MT4, 120 h; procedure, shortened: as §1
[12] = test system: Human immunodeficiency virus 1; assay: Antiviral activity against HIV1 HXB2 harboring K103N mutant reverse transcriptase infected in human MT4 cells after 5 days by MTT assay; type: functional, organism-based; details: Human immunodeficiency virus 1, HXB2, MT4, 120 h; procedure, shortened: as §1
[13] = test system: Human immunodeficiency virus 1; assay: Antiviral activity against HIV1 HXB2 harboring 190A mutant reverse transcriptase infected in human MT4 cells after 5 days by MTT assay; type: functional, organism-based; details: Human immunodeficiency virus 1, HXB2, MT4, 120 h; procedure, shortened: as §1
[14] = test system: Human immunodeficiency virus 1; assay: Antiviral activity against HIV1 HXB2 harboring 227L and 106A mutant reverse transcriptase infected in human MT4 cells after 5 days by MTT assay; type: functional, organism-based; details: Human immunodeficiency virus 1, HXB2, MT4, 120 h; procedure, shortened: as §1
[15] = test system: Human immunodeficiency virus 1; assay: Antiviral activity against HIV1 HXB2 harboring Y181C mutant reverse transcriptase infected in human MT4 cells after 5 days by MTT assay; type: functional, organism-based; details: Human immunodeficiency virus 1, HXB2, MT4, 120 h; procedure, shortened: as §1
[16] = test system: Human immunodeficiency virus 1; assay: Antiviral activity against HIV-1 LAI harboring wild type reverse transcriptase infected in human MT4 cells after 5 days by MTT assay; type: functional, organism-based; details: Human immunodeficiency virus 1, LAI, MT4, 120 h
Procedure, shortened: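 MT4 cells were kept in RPMI 1640 with 10% fetal calf serum and antibiotics at 37 °C, 5% CO2. A range of compound concentrations was incubated with HIV-1 LAI at 200 CCID50/well and 30000 MT4 cells/well for 5 days at 37 °C. Cell viability was read by MTT, and IC50 was the concentration giving 50% infection versus the drug-free control.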

[17] = test system: Human immunodeficiency virus 1; assay: Antiviral activity against HIV1 HXB2 harboring 101E and K103N mutant reverse transcriptase infected in human MT4 cells after 5 days by MTT assay; type: functional, organism-based; details: Human immunodeficiency virus 1, HXB2, MT4, 120 h; procedure, shortened: as §1
[18] = Selectivity index, ratio of CC50 for human MT4 cells to IC50 for HIV-1 LAI harboring wild type reverse transcriptase infected in human MT4 cells; type: functional
Procedure, shortened: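 Cytotoxicity was measured in mock-infected MT4 cultures (30000 cells/well) given the same compound concentration range, run in parallel with the infected cultures for 5 days at 37 °C, 5% CO2, with MTT viability. CC50 was the concentration reducing viability by 50% versus the drug-free control. SI was CC50 divided by IC50 against HIV-1 LAI.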

[19] = test system: Human immunodeficiency virus 1; assay: Ratio of efavirenz IC50 to compound IC50 for HIV1 HXB2 harboring K103N mutant reverse transcriptase infected in human MT4 cells; type: functional
[20] = test system: Human immunodeficiency virus 1; assay: Ratio of efavirenz IC50 to compound IC50 for HIV1 HXB2 harboring Y188L mutant reverse transcriptase infected in human MT4 cells; type: functional
[21] = test system: Human immunodeficiency virus 1; assay: Ratio of compound IC50 to efavirenz IC50 for HIV1 HXB2 harboring Y181C mutant reverse transcriptase infected in human MT4 cells; type: functional

| SMILES | IC50 [1] [nM] | IC50 [2] [nM] | IC50 [3] [nM] | IC50 [4] [nM] | IC50 [5] [nM] | IC50 [6] [nM] | IC50 [10] [nM] | IC50 [14] [nM] | IC50 [17] [nM] | Ratio CC50/IC50 [18] | further results |
| --- | --- | --- | --- | --- | --- | --- | --- | --- | --- | --- | --- |
| Cc1cc(C)cc(Sc2c(Cn3cnnn3)c(C)[nH]c(=O)c2I)c1 | 0.79 | 0.5 | 0.8 | 1.1 | 31.6 | 1.4 | 0.2 | 39.8 | 1 | >79433 | IC50 [7]: 6.8 nM; Ratio IC50 [8]: 1000; IC50 [9]: 1.25 nM; IC50 [11]: 15.8 nM; IC50 [12]: 0.31 nM; IC50 [13]: 0.9 nM; IC50 [15]: 7.9 nM; IC50 [16]: 1.25 nM |
| CCc1c(C)[nH]c(=O)c(I)c1Oc1cc(C)cc(C)c1 | 6.31 | 5.01 | 1.99 | 3.98 | 63.1 | 6.31 | 1.99 | 398 | 15.8 | 9000 | Ratio IC50 [19]: 10; Ratio IC50 [20]: 3; Ratio IC50 [21]: 10 |
